Measured values of several laboratories.
Lines come from different studies, so protocols differ.
HTR2B: 5-hydroxytryptamine receptor 2B (HTR2B, Homo sapiens, UniProt P41595)
HTR2C: 5-hydroxytryptamine receptor 2C (HTR2C, Homo sapiens, UniProt P28335)

c1cncc([C@@H]2CCCN2)c1
inhibition (Neuronal acetylcholine receptor; alpha3/beta4 (Rattus norvegicus, UniProt P04757+P12392); ligand displacement; radioligand; 50 µM): 69.1%

COc1cc2c3c(c1OC)-c1c(OC)ccc(Cl)c1CC3N(C)CC2 (racemic)
inhibition (HTR2B; ligand displacement; radioligand; 10 µM): 87%

CN1CCC[C@H]1c1cccnc1
inhibition (HTR2B; ligand displacement; 50 µM): -8.78%

COc1cc2c3c(c1OC)-c1c(cccc1OC)CC3N(C)CC2 (racemic)
inhibition (HTR2C; ligand displacement; radioligand; 10 µM): 51%

CC[C@H](C)[C@H](NC(=O)[C@H](CO)NC(=O)[C@H](Cc1ccc(O)cc1)NC(=O)[C@H](CC(=O)O)NC(=O)[C@H](CO)NC(=O)[C@@H](NC(=O)[C@H](Cc1ccccc1)NC(=O)[C@@H](NC(=O)CNC(=O)[C@H](CCC(=O)O)NC(=O)[C@@H](C)NC(=O)[C@@H](N)Cc1ccc(O)cc1)[C@@H](C)O)[C@@H](C)CC)C(=O)N[C@@H](C)C(=O)N[C@@H](CCSC)C(=O)N[C@@H](CC(=O)O)C(=O)N[C@@H](CCCCN)C(=O)N[C@H](C(=O)N[C@@H](Cc1c[nH]cn1)C(=O)N[C@@H](CCC(N)=O)C(=O)N[C@@H](CCC(N)=O)C(=O)N[C@@H](CC(=O)O)C(=O)N[C@@H](Cc1ccccc1)C(=O)N[C@H](C(=O)N[C@@H](CC(N)=O)C(=O)N[C@@H](Cc1c[nH]c2ccccc12)C(=O)N[C@@H](CC(C)C)C(=O)N[C@@H](CC(C)C)C(=O)N[C@@H](C)C(=O)N[C@@H](CCC(N)=O)C(=O)NCC(=O)N1CCC[C@H]1C(=O)N[C@@H](CO)C(=O)N[C@@H](CO)C(=O)NCC(=O)N[C@@H](C)C(=O)N1CCC[C@H]1C(=O)N1CCC[C@H]1C(=O)N1CCC[C@H]1C(=O)N[C@@H](CO)C(=O)N[C@@H](CCCCN)C(N)=O)C(C)C)[C@@H](C)CC
Emax (Glucagon receptor (Mus musculus, UniProt Q61606); cAMP; agonist): < 20%

COc1cc(C(F)(F)F)c(OC)cc1C1CCCNC1 (stereo not drawn)
Emax (HTR2C; calcium signal; agonist): 31%

CCOC(=O)Cc1c2c3c(cc(OC)c(OC)c3c3cc(OC)c(OC)cc13)CCN2C
inhibition (HTR2C; ligand displacement; radioligand; 10 µM): 6%

Nc1ncnc2c1ncn2[C@@H]1O[C@H](C[C@@H](N)CC[C@H](N)C(=O)O)[C@@H](O)[C@H]1O
inhibition (mRNA cap guanine-N(7) methyltransferase (RNMT, Homo sapiens, UniProt O43148); enzyme activity; inhibitor; 12.21 nM): 13.7%

[2H]c1c([2H])c([C@]2([2H])CCCN2C(=O)C(C)(C)Oc2ccc3cn[nH]c3c2)c([2H])c([2H])c1C([2H])([2H])[2H]
remaining binding (Serine/threonine-protein kinase DCLK3 (DCLK3, Homo sapiens, UniProt Q9C098); binding; competition with immobilised ligand; 1 µM): 86%

CC(C)CC(=O)OC[C@H]1O[C@@](C#N)(c2ccc3c(N)ncnn23)[C@H](O)[C@@H]1O
inhibition (HTR2B; cell-free assay; 20 µM): 10%

COc1cc2c(cc1OC)-c1c(OC)c(OC)cc3c1[C@H](C2)N(C)CC3
inhibition (HTR2B; ligand displacement; radioligand; 10 µM): 92%

CCCC(NCCc1cc(OC)c(C#N)cc1OC)c1ccccc1O (stereo not drawn)
Emax (HTR2C; calcium signal; agonist): 56%
